The values below come from PubChem BioAssay AID1325 (NMMLSC, 2008).

In all, about 190,000 compounds went through this assay and about 200 (0.11%) were called active. Shown is part of a subset that was picked to be rich in actives. Unmarked numbers belong to inactive results.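 Rule for the calls: active = inhibition above 80%; inactive = the rest.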

The term inhibition denotes the relative decrease from the control value, in per cent.

Sequence of Broad substrate specificity ATP-binding cassette transporter ABCG2 (Homo sapiens) (Q9UNQ0 whole entry, looked up): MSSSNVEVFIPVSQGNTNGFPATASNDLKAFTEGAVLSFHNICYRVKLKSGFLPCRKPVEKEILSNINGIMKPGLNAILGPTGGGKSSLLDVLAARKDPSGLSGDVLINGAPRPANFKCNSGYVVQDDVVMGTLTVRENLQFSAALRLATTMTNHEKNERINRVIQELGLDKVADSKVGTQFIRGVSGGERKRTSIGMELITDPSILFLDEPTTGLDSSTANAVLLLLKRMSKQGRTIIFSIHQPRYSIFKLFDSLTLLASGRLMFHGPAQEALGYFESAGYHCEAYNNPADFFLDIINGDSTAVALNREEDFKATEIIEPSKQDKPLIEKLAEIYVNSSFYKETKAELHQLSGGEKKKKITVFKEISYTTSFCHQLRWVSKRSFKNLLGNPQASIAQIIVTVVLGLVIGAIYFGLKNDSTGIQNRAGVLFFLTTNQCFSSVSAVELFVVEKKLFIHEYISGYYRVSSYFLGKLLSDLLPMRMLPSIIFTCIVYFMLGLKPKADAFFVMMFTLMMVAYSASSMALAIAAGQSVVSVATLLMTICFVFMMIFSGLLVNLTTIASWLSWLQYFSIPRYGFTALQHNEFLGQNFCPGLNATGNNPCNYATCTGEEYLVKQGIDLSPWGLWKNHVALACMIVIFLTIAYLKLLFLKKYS

This test has as its target Broad substrate specificity ATP-binding cassette transporter ABCG2 (Homo sapiens) (UniProt Q9UNQ0). Nature of the test: ABCG2 efflux pump inhibitors, primary screen, multiplex with ABCB1, IgMXP3 cells, flow cytometry (AID 1325). The settings on record: JC-1 efflux, at 6.6 µM, hits give high values. The procedure, abridged: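 System: two drug-resistant human cell lines, ABCG2 and ABCB1; controls: nicardipine high and DMSO low controls; times: 10 min exposure at 25 °C with rotation, no wash; detection: flow cytometry of retained JC-1 fluorescence; read-out basis: percent efflux inhibition, scaled nicardipine 100% to DMSO 0%; doses: one concentration, 6.6 µM final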
A general note: A flow cytometer gives signals particle by particle.
Consider `Cc1ccc(-c2nc3ccccc3c(=O)n2-c2ccc(Br)cn2)cc1`, for which the inhibition was 4.52%.
In the case of `COC(=O)COc1cc(C)cc2oc(=O)c3c(c12)CCCC3` it was 85.8% (active); in that of `COc1ccc(-c2nn(CCC#N)cc2C(=O)O)cc1`, 12.1%; in that of `Cc1cc(OCc2cc(C(=O)O)oc2C)c2c3c(c(=O)oc2c1)CCCC3`, -0.16%.
Regarding `CN(C)C(=O)Oc1cc(=O)n2c3c(cccc13)CCC2`, the inhibition was 8.26%.
